From ChEMBL document CHEMBL1153004, “Bis-14-membered ring diketal diamines: synthesis and evaluation of their anti-HIV and anti-tumoral activities” (Eur J Med Chem, 2009)

Columns and labels:
[1] = tested on: Human immunodeficiency virus 1; test: Antiviral activity against HIV1 3B in human MT4 cells assessed as inhibition of viral replication; type: functional, organism-based; conditions: Human immunodeficiency virus 1, 3B
How it was run: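 MT-4 cells in RPMI 1640 with 10% FCS at 37 °C, 5% CO2, infected with HIV-1 IIIB at 5 TCID50. After 30 min adsorption, cells were washed and resuspended at 10^5 cells/mL with serial compound dilutions. Inhibition of virus-induced cytopathogenicity was read after 5 days. IC50 came from a median-effect plot; mean of 2 experiments.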

[2] = Cytotoxicity against human MT4 cells by MTT assay; type: cell-based
How it was run: (§1)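 Uninfected cells were incubated in parallel with a range of compound concentrations. Viability was read by MTT reduction to formazan, OD 540 nm. CC50 was calculated with the same median-effect program used for IC50. Mean of 2 separate experiments.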

[3] = tested on: Human immunodeficiency virus 1; test: Antiviral activity against HIV1 LAI in human CEM-SS cells assessed as inhibition of viral replication; type: functional, organism-based; conditions: Human immunodeficiency virus 1, LAI
How it was run: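 CEM-SS cells in RPMI 1640 with 10% FCS at 37 °C, 5% CO2, infected with HIV-1 LAI at 20 TCID50. After 30 min adsorption, cells were washed and resuspended at 10^5 cells/mL with serial compound dilutions. After 5 days, reverse transcriptase activity of released virus particles was measured. IC50 came from a median-effect plot; mean of 2 experiments.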

[4] = Cytotoxicity against human CEM-SS cells by MTT assay; type: cell-based; how it was run: as §1
KB [5] = test: Antiproliferative activity against human KB cells at 10 uM after 3 hrs by MTS assay; type: functional
How it was run: (§2)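 Medium was DMEM-Glutamax for KB and HepG2 and RPMI 1640 for the other lines, each with 10% FCS, at 37 °C, 5% CO2. Cells were seeded at 500–800 per well and left to adhere for 24 h. Compounds in DMSO were added at 10^-5 M final, with 3 h exposure. Readout was MTS absorbance versus control wells after blank subtraction; triplicate.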

SF-268 = test: Antiproliferative activity against human SF268 cells at 10 uM after 3 hrs by MTS assay; type: functional; conditions: SF-268, 3 h; how it was run: as §2
HL-60 [6] = test: Antiproliferative activity against human HL60 cells at 10 uM after 3 hrs by MTS assay; type: functional; conditions: HL-60, 3 h; how it was run: as §2
MCF7 [7] = test: Antiproliferative activity against human MCF7 cells at 10 uM after 3 hrs by MTS assay; type: functional; conditions: MCF7, 3 h; how it was run: as §2
MCF7 [8] = test: Antiproliferative activity against human multidrug-resistant MCF7 cells at 10 uM after 3 hrs by MTS assay; type: functional; conditions: MCF7, 3 h; how it was run: as §2
HCT-116 [9] = test: Antiproliferative activity against human HCT116 cells at 10 uM after 3 hrs by MTS assay; type: functional; conditions: HCT-116, 3 h; how it was run: as §2
A549 = test: Antiproliferative activity against human A549 cells at 10 uM after 3 hrs by MTS assay; type: functional; conditions: A549, 3 h; how it was run: as §2
PC-3 [10] = test: Antiproliferative activity against human PC3 cells at 10 uM after 3 hrs by MTS assay; type: functional; conditions: PC-3, 3 h; how it was run: as §2
SK-OV-3 = test: Antiproliferative activity against human SKOV3 cells at 10 uM after 3 hrs by MTS assay; type: functional; conditions: SK-OV-3, 3 h; how it was run: as §2
HepG2 = test: Antiproliferative activity against human HepG2 cells at 10 uM after 3 hrs by MTS assay; type: functional; conditions: HepG2, 3 h; how it was run: as §2
KB [11] = test: Cytotoxicity against human KB cells after 3 hrs by MTS assay; type: functional, cell-based; how it was run: as §2
HL-60 [12] = test: Cytotoxicity against human HL60 cells after 3 hrs by MTS assay; type: functional, cell-based; conditions: HL-60, 3 h; how it was run: as §2
MCF7 [13] = test: Cytotoxicity against human MCF7 cells after 3 hrs by MTS assay; type: functional, cell-based; conditions: MCF7, 3 h; how it was run: as §2
HCT-116 [14] = test: Cytotoxicity against human HCT116 cells after 3 hrs by MTS assay; type: functional, cell-based; conditions: HCT-116, 3 h; how it was run: as §2
PC-3 [15] = test: Cytotoxicity against human PC3 cells after 3 hrs by MTS assay; type: functional, cell-based; conditions: PC-3, 3 h; how it was run: as §2

IC50 [1] [µM] | IC50 [3] [µM] | Compound | CC50 [2] [µM] | CC50 [4] [µM] | inhibition at 10 µM (KB [5]) [%] | inhibition at 10 µM (SF-268) [%] | inhibition at 10 µM (HL-60 [6]) [%] | inhibition at 10 µM (MCF7 [7]) [%] | inhibition at 10 µM (MCF7 [8]) [%] | inhibition at 10 µM (HCT-116 [9]) [%] | inhibition at 10 µM (A549) [%] | inhibition at 10 µM (PC-3 [10]) [%] | inhibition at 10 µM (SK-OV-3) [%] | inhibition at 10 µM (HepG2) [%] | IC50 (KB [11]) [µM] | IC50 (HL-60 [12]) [µM] | IC50 (MCF7 [13]) [µM] | IC50 (HCT-116 [14]) [µM] | IC50 (PC-3 [15]) [µM]
> 10 | > 10 | CO[C@@H]1CCN(Cc2ccc(CN3CC[C@@H](OC)OC[C@@H](c4ccccc4)NC(=O)C[C@@H](OC)OC[C@H]3c3ccccc3)cc2)[C@H](c2ccccc2)CO[C@H](OC)CC(=O)N[C@H](c2ccccc2)CO1 | > 10 | > 10 | 12 | 14 | 31 | 25 | 8 | 21 | 17 | 15 | 18 | 0 | – | – | – | – | –
> 7.8 | 8.65 | CO[C@H]1CC(=O)N[C@H](c2ccccc2)CO[C@H](OC)CCN(Cc2ccc(CN3CC[C@@H](OC)OC[C@@H](c4ccccc4)NC(=O)C[C@H](OC)OC[C@H]3c3ccccc3)cc2)[C@H](c2ccccc2)CO1 | 7.8 | > 10 | 47 | 27 | 54 | 45 | 14 | 47 | 33 | 51 | 38 | 27 | 10 | 10 | 10 | 10 | 10
> 100 | > 100 | CO[C@H]1CCN(Cc2ccc(CN3CCO[C@H](OC)CC(=O)NCCO[C@@H](OC)CC3)cc2)CCO[C@H](OC)CC(=O)NCCO1 (relative stereo) | > 100 | > 100 | 0 | 0 | 10 | 13 | 2 | 7 | 0 | 0 | 0 | 4 | – | – | – | – | –
0.41 | 0.32 | c1cc(CN2CCCNCCNCCCNCC2)ccc1CN1CCCNCCNCCCNCC1 [PLERIXAFOR] | 6.5 | > 5 | – | – | – | – | – | – | – | – | – | – | – | – | – | – | –
